# Assay results taken from ChEMBL document CHEMBL5344415, “Synthesis and Characterization of Phenylalanine Amides Active against Mycobacterium abscessus and Other Mycobacteria” (J Med Chem, 2023).
# Columns and labels:
# [1] = tested on: Mycobacteroides abscessus; experiment: Antibacterial activity against MMV688845-resistant Mycobacterium abscessus Bamboo 845R-2.1 harboring rpoB/beta subunit P473L mutation assessed as bacterial growth inhibition incubated for 3 days by optical density based analysis; type: functional; settings: Bamboo 845R-2.1, 72 h, time 3 day
# Procedure, shortened: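 Tenfold-point twofold dilution series in 7H9, final DMSO 1 %. Final ranges typically 50–0.098 or 6.25–0.012 μM. Mid-log culture added to an initial OD₆₀₀ of 0.05 (5*10⁶ CFU/mL). Incubated 3 days at 37 °C with shaking at 110 rpm. Growth taken as OD₆₀₀ on day 3 minus day 0, as % of drug-free wells. MIC₉₀ read visually from the curves. Clarithromycin as control. Two biological replicates, averaged.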
# [2] = tested on: Mycolicibacterium smegmatis; experiment: Antibacterial activity against Mycobacterium smegmatis mc2 155 expressing tomato RFP assessed as bacterial growth inhibition incubated for 3 days in 7H9 medium by RFP fluorescence based broth microdilution method; type: functional; settings: mc2 155, 72 h, time 3 day
# Procedure, shortened: (§1)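 Broth microdilution in 7H9 with 10 % ADS and 0.05 % Tween 80. Twofold nine-point dilution series. Inoculum 5 x 10⁵ cells/mL taken from a mid-log preculture. Incubation at 37 °C, 3 days for M. smegmatis and M. abscessus, 5 days for M. intracellulare. Read-out by RFP fluorescence (ex 544/em 590 nm). Controls were 1 % DMSO and 100 μM amikacin. MIC₉₀ from duplicates, averaged.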
# [3] = tested on: Mycobacterium tuberculosis; experiment: Antibacterial activity against Mycobacterium tuberculosis H37Rv ATCC 27294 assessed as bacterial growth inhibition incubated for 7 days in 7H9 medium by optical density based microplate reader analysis; type: functional; settings: H37Rv ATCC 27294, 168 h, time 7 day
# Procedure, shortened: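 Compounds serially diluted in flat-bottom 96-well plates. Mid-log culture mixed in to a final OD₆₀₀ of 0.05. Sealed plates incubated in humidified boxes at 37 °C for 7 days with shaking at 80 rpm. Turbidity read at 600 nm. MIC₉₀ taken from dose–response curves. Two biological replicates, averaged.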
# [4] = tested on: Mycobacteroides abscessus; experiment: Antibacterial activity against Mycobacterium abscessus ATCC 19977 expressing tomato RFP assessed as bacterial growth inhibition incubated for 3 days in 7H9 medium by RFP fluorescence based broth microdilution method; type: functional; settings: ATCC 19977, 72 h, time 3 day; procedure, shortened: as §1
# [5] = tested on: Mycobacteroides abscessus; experiment: Antibacterial activity against Mycobacterium abscessus ATCC 19977 expressing tomato RFP assessed as bacterial growth inhibition incubated for 3 days in MHII medium by RFP fluorescence based broth microdilution method; type: functional; settings: ATCC 19977, 72 h, time 3 day
# Procedure, shortened: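 Broth microdilution in MHII broth with 0.05 % Tween 80, against the RFP-expressing strain. Twofold nine-point dilution series. Inoculum 5 x 10⁵ cells/mL from a mid-log preculture. Incubated 3 days at 37 °C. Read-out by RFP fluorescence (ex 544/em 590 nm). Controls were 1 % DMSO and 100 μM amikacin. MIC₉₀ from duplicates, averaged.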
# [6] = tested on: Mycobacterium intracellulare; experiment: Antibacterial activity against Mycobacterium intracellulare ATCC 35761 expressing tomato RFP assessed as bacterial growth inhibition incubated for 5 days in 7H9 medium by RFP fluorescence based broth microdilution method; type: functional; settings: ATCC 35761, 120 h, time 5 day; procedure, shortened: as §1
# [7] = tested on: Mycobacteroides abscessus; experiment: Antibacterial activity against Mycobacterium abscessus Bamboo harboring inactive clarithromycin-sensitive erm41 C28 sequevar assessed as bacterial growth inhibition incubated for 3 days in 7H9 medium by optical density based method; type: functional; settings: 72 h, time 3 day
# [8] = tested on: Mycobacteroides abscessus; experiment: Antibacterial activity against Mycobacterium abscessus ATCC 19977 expressing tomato RFP infected in human THP-1 cells assessed as bacterial growth inhibition incubated for 4 days in RPMI medium by RFP fluorescence based assay; type: functional; settings: ATCC 19977, 96 h, time 4 day
# Procedure, shortened: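 RFP M. abscessus washed, moved into RPMI, filtered through 5 µm and opsonised with 10 % human serum for 30 min. THP-1 cells infected at MOI 5:1 with PMA 40 ng/mL for 4 h at 37 °C, then washed. Infected cells (1x10⁵/well) given a ten-point twofold series. Incubated 4 days at 37 °C, 5 % CO₂. Cells PFA-fixed and DAPI-stained. RFP quantified by imaging. Controls were DMSO and 1.5 µM bedaquiline. Duplicate.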
# A-375 = experiment: Cytotoxicity against human A-375 cells assessed as reduction in cell viability incubated for 72 hrs by SRB assay; type: toxicity, cell-based
# HT-29 = experiment: Cytotoxicity against human HT-29 cells assessed as reduction in cell viability incubated for 72 hrs by SRB assay; type: toxicity, cell-based
# MCF7 = experiment: Cytotoxicity against human MCF7 cells assessed as reduction in cell viability incubated for 72 hrs by SRB assay; type: toxicity, cell-based
# A2780 = experiment: Cytotoxicity against human A2780 cells assessed as reduction in cell viability incubated for 72 hrs by SRB assay; type: toxicity, cell-based
# NIH3T3 = experiment: Cytotoxicity against mouse NIH3T3 cells assessed as reduction in cell viability incubated for 72 hrs by SRB assay; type: toxicity, cell-based; settings: nih3t3
# HeLa = experiment: Cytotoxicity against human HeLa cells assessed as reduction in cell viability incubated for 72 hrs by SRB assay; type: toxicity, cell-based
# HEK293 = experiment: Cytotoxicity against HEK293 cells assessed as reduction in cell viability incubated for 72 hrs by SRB assay; type: toxicity, cell-based, Homo sapiens
# [9] = Kinetic solubility of compound in PBS at 0.78 to 500 uM measured immediately by nephelometric method; type: physicochemical; settings: buffer, dose 0.78-500 µM
# Procedure, shortened: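 DMSO stocks prediluted in DMSO, then diluted 1:50 into PBS (2 % DMSO final) and read immediately by nephelometry at 0.78–500 μM; blank-corrected data fitted by segmental regression; quadruplicates from one stock.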
Structure (SMILES),MIC90 [1],MIC90 [2],MIC90 [3],MIC90 [4],MIC90 [5],MIC90 [6],MIC50 [7],MIC90 [7],MIC50 [8],MIC90 [8],EC50 (A-375),EC50 (HT-29),EC50 (MCF7),EC50 (A2780),EC50 (NIH3T3),EC50 (HeLa),EC50 (HEK293),Kinetic_solubility [9]
CC[C@H]1OC(=O)[C@H](C)[C@@H](O[C@H]2C[C@@](C)(OC)[C@@H](O)[C@H](C)O2)[C@H](C)[C@@H](O[C@@H]2O[C@H](C)C[C@H](N(C)C)[C@H]2O)[C@](C)(OC)C[C@@H](C)C(=O)[C@H](C)[C@@H](O)[C@]1(C)O [CLARITHROMYCIN],0.27 µM,–,–,–,–,–,–,–,–,–,–,–,–,–,–,–,–,–
O=C(N[C@H](Cc1ccccc1)C(=O)Nc1cc(F)ccc1N1CCS(=O)(=O)CC1)c1cccs1,–,1.56 µM,0.78 µM,6.25 µM,3.13 µM,0.2 µM,0.43 µM,6.5 µM,0.39 µM,3.13 µM,> 30 µM,> 30 µM,23.2 µM,24 µM,26.9 µM,> 30 µM,> 30 µM,70 µM
O=C(N[C@H](Cc1cccs1)C(=O)Nc1ccccc1N1CCOCC1)c1cccs1,–,1.56 µM,6.25 µM,12.5 µM,12.5 µM,1.56 µM,2.4 µM,9 µM,12.5 µM,> 100 µM,> 30 µM,29.8 µM,> 30 µM,29.5 µM,29 µM,> 30 µM,–,41 µM
CO[C@H]1/C=C/O[C@@]2(C)Oc3c(C)c(O)c4c(c3C2=O)C2=NC3(CCN(CC(C)C)CC3)NC2=C(NC(=O)/C(C)=C\C=C\[C@H](C)[C@H](O)[C@@H](C)[C@@H](O)[C@@H](C)[C@H](OC(C)=O)[C@@H]1C)C4=O [RIFABUTIN],1.1 µM,–,–,–,–,–,–,3 µM,–,–,–,–,–,–,–,–,–,–
O=C(N[C@H](Cc1ccccc1)C(=O)Nc1cc(F)ccc1N1CCSCC1)c1ccccc1F,–,6.25 µM,1.56 µM,25 µM,25 µM,0.78 µM,1.15 µM,12 µM,3.13 µM,100 µM,29.4 µM,> 30 µM,> 30 µM,28.3 µM,28.5 µM,28.3 µM,–,31 µM
